As usually defined, the Tmax is the time at which the peak concentration occurs. The AUC(0-inf) is the area under the concentration-time curve extrapolated to infinity. The term Cmax denotes the maximum level reached in the sampled fluid or tissue. Usually AUC(0-t) stands for the area under the concentration-time curve up to a stated or last time point. One may read the CL/F as clearance divided by bioavailability, as obtained after extravascular dosing.

The nature of data set [1]: Tmax in healthy human at 150 mg, po administered as single dose by HPLC-tandem mass spectrometry under fasting conditions. It counts as ADME, organism-based. The conditions noted are these: in vivo. The method, boiled down:
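Open-label crossover food-effect study in 18 healthy volunteers (9 male, 9 female, mean age 26). Each received a single 150 mg oral dose of the marketed formulation, once fasting from midnight and once after a high-fat, high-calorie breakfast, separated by a 7–10 day washout. Plasma and urine were collected over 0–72 h and assayed by HPLC-MS/MS for oseltamivir and carboxylate.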

Data set [2] can be described thus: AUC(0 to infinity) in adult fed Sprague-Dawley rat at 30 mg/kg, po administered as water solution by HPLC-tandem mass spectrometry. The conditions noted are these: plasma. It counts as ADME, organism-based. Further details: time infinity, dose 30 mg/kg, route oral; call rule not given here. The method, boiled down:
(§1)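 Sprague-Dawley males, 7-8 weeks, 243-283 g, jugular-cannulated, 3 days' recovery; fed (chow ad libitum). Single oral dose of 30 mg/kg (free base) at 10 ml/kg; 3 rats/group. Jugular blood taken at 0.25-24 h into K2EDTA with dichlorvos, kept on ice. Plasma analysed by validated LC-MS/MS (0.1-500 μg/l). Noncompartmental analysis; AUC by linear trapezoid, AUC0-∞ extrapolated using λz.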

Data set [3] can be described thus: Drug uptake in CHOK1 cells incubated for 30s to 15 mins by HPLC coupled with radiodetection analysis. The data set is classed as ADME, cell-based, Cricetulus griseus. The conditions noted are these: chinese hamster, cho-k1, 0.25 h. The method, boiled down:
(§2)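 Accumulation of [14C]oseltamivir or its carboxylate in CHO-PEPT1 versus CHO-K1 cells. Conditions varied: KH buffer (with MES) or Hanks' balanced salt solution, pH 5 or 6 readjusted after substrate addition, 30 s to 15 min at 37°C. Uptake was quenched with ice-cold PBS-BSA, followed by Triton X-100 lysis, scintillation counting, and BCA protein normalization. HPLC-radiodetection checked ester stability.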

Data set [4] can be described thus: Drug uptake in CHOK1 cells expressing human PEPT1 at pH 5 by HPLC coupled with radiodetection analysis. The settings on record: chinese hamster, cho-k1, pH 5. The data set is classed as ADME, cell-based, Cricetulus griseus. A digest of the protocol: as §2
Data set [5] can be described thus: Tmax in juvenile fasted Sprague-Dawley rat at 30 mg/kg, po administered as solution in bovine milk by HPLC-tandem mass spectrometry. It counts as ADME, organism-based. Set-up: dose 30 mg/kg, route oral. The settings on record: in vivo. A digest of the protocol: (§3)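 Seven-day-old Sprague-Dawley pups, males and females, 15 per group, were gavaged with 30 mg/kg (10 ml/kg). Breast-fed pups stayed with their dams; fasted pups were removed from 8 h predose through 5 h. Cardiac blood was drawn under isoflurane at 0.25, 0.5, 1, 2 and 5 h (composite, n=3/time point), with dichlorvos added. Plasma was analyzed by HPLC-MS/MS and Tmax read graphically.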

The nature of data set [6]: Tmax in adult fed Sprague-Dawley rat at 30 mg/kg, po administered as water solution by HPLC-tandem mass spectrometry. It counts as ADME, organism-based. Further details: dose 30 mg/kg, route oral. The settings on record: in vivo. A digest of the protocol:
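Cannulated adult male Sprague-Dawley rats with chow ad libitum, 3 per vehicle, were given oral 30 mg/kg (10 ml/kg). Plasma analysis was by HPLC-MS/MS, with Tmax taken graphically from concentration-time profiles.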

Data set [7] is described as follows: Drug uptake in CHOK1 cells expressing human PEPT1 by HPLC coupled with radiodetection analysis in presence of KH and Hanks' balanced salt solution. The data set is classed as ADME, cell-based, Cricetulus griseus. The conditions noted are these: chinese hamster, cho-k1. The method, boiled down: as §2
Data set [8] in a line: Cmax in adult fed Sprague-Dawley rat at 30 mg/kg, po administered as 125 mM aqueous Gly-Sar solution by HPLC-tandem mass spectrometry. The data set is classed as ADME, organism-based. Set-up: dose 30 mg/kg, route oral. The settings on record: in vivo. The method, boiled down:
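Adult cannulated Sprague-Dawley rats, fasted (from 6 h predose) or fed, dosed orally at 30 mg/kg (10 ml/kg), 3 per group. Serial jugular plasma with dichlorvos stabilisation, measured by LC-MS/MS. Cmax read graphically from the concentration-time profile.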

Data set [9] deals with T1, Solute carrier family 15 member 1 (Homo sapiens, UniProt P46059).
T1 sequence (P46059 whole entry): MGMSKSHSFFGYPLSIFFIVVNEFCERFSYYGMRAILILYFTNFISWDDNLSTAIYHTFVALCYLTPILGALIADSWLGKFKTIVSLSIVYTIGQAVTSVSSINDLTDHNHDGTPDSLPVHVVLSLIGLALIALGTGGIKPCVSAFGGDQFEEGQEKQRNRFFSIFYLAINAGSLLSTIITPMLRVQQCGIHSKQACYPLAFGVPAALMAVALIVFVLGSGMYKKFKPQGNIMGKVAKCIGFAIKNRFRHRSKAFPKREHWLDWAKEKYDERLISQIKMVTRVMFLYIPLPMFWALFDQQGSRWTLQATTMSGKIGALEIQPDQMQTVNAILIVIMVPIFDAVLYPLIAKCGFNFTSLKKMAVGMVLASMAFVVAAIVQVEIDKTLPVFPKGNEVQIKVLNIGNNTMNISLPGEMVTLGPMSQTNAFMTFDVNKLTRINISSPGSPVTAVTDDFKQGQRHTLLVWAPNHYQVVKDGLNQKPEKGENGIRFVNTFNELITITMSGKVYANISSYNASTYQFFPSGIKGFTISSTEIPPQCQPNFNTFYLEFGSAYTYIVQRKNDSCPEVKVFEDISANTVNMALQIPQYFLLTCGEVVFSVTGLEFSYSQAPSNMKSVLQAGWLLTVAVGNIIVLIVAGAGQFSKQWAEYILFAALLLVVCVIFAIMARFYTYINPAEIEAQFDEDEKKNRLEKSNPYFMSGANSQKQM
Put plainly: Inhibition of human PEPT1 expressed in CHOK1 cells assessed as Gly-Sar uptake at 0.3 to 10 mM after 10 mins by HPLC coupled with radiodetection analysis. The conditions noted are these: cho-k1, 10 min, 10000 µM. The data set is classed as cell-based. A digest of the protocol:
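Competition assay in CHO-PEPT1 cells: 2 µM [3H]Gly-Sar with oseltamivir or oseltamivir carboxylate at 0.3–10 mM, 10 min at 37°C, pH 6, KH/MES buffer. Tyr-Phe 0.5 mM served as positive control. Intracellular radioactivity was measured per mg protein. Three independent experiments.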

A short description of data set [10]: Tmax in juvenile fasted Sprague-Dawley rat at 30 mg/kg, po administered as 125 mM aqueous Gly-Sar solution by HPLC-tandem mass spectrometry. Set-up: dose 30 mg/kg, route oral. The data set is classed as ADME, organism-based. The settings on record: in vivo. The method, boiled down:
as §3

A short description of data set [11]: AUC(0 to 24 hrs) in adult fed Sprague-Dawley rat at 30 mg/kg, po administered as water solution by HPLC-tandem mass spectrometry. The settings on record: plasma. Further details: time < 24 hr, dose 30 mg/kg, route oral. It counts as ADME, organism-based. The method, boiled down:
as §1

A short description of data set [12]: Apparent oral clearance in healthy human at 150 mg, po administered as single dose by HPLC-tandem mass spectrometry under fed conditions. The data set is classed as ADME, organism-based. The settings on record: in vivo. The method, boiled down: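 Open-label crossover in 18 healthy volunteers (9 male, 9 female, mean age 26). Each received marketed oseltamivir 150 mg orally, once fasted from midnight and once after a high-fat, high-calorie breakfast, with a 7-10 day washout. Plasma and urine collected over 0-72 h and analysed by HPLC-MS/MS. AUC and Cmax compared after log transformation.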

Data set [13] is described as follows: AUC(0 to 5 hrs) in juvenile fasted Sprague-Dawley rat at 30 mg/kg, po administered as 125 mM aqueous Gly-Sar solution by HPLC-tandem mass spectrometry. The settings on record: plasma. Set-up: time < 5 hr, dose 30 mg/kg, route oral. It counts as ADME, organism-based. The method, boiled down:
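7-day-old Sprague-Dawley pups (9.7-18.9 g, both sexes), 15 per group. Given 30 mg/kg by oral gavage (10 ml/kg); breast-fed pups stayed with dams, fasted pups were removed 8 h before dosing. Blood taken by cardiac puncture under isoflurane at 0.25, 0.5, 1, 2 and 5 h, n=3 per time point (composite design). Dichlorvos-treated plasma assayed by LC-MS/MS; AUC0-5h by noncompartmental analysis.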

With `CCC(CC)O[C@@H]1C=C(C(=O)O)C[C@H](N)[C@H]1NC(C)=O` [OSELTAMIVIR CARBOXYLATE], the Tmax was found to be 262 min in [1], 300 min in [5], 45 min in [6] and 120 min in data set [10]. In [2], the AUC(0-inf) came to 5290 ng·h/mL. Besides, the Drug uptake entry in data set [3], in data set [4] and in data set [7] was “Active” each time. In data set [8], this molecule came in with a Cmax of 693 ng/mL. Moreover, the “inhibition (INH)” value in data set [9] was “Not Active”. Also, the AUC(0-t) at 24 h in data set [11] came to 5280 ng·h/mL. Besides, the CL/F in data set [12] stood at 385 mL/min. In [13], this molecule registered an AUC(0-t) at 5 h of 10900 ng·h/mL.

In the case of `CCOC(=O)C1=C[C@@H](OC(CC)CC)[C@H](NC(C)=O)[C@@H](N)C1` [OSELTAMIVIR], the Tmax amounted to 48.4 min in data set [1], 60 min in [5], 24.6 min in data set [6] and 30 min in data set [10]. For the same molecule, the AUC(0-inf) in data set [2] is 2510 ng·h/mL. In addition, the Drug uptake result in data set [3], in [4] and in data set [7] was “Active” in each case. The molecule also returned a Cmax in data set [8] of 926 ng/mL. In addition, the “inhibition (INH)” value in data set [9] is “Not Active”. The molecule also returned an AUC(0-t) at 24 h in data set [11] of 2510 ng·h/mL. Besides, in [12], the CL/F is 9540 mL/min. Further, the AUC(0-t) at 5 h in data set [13] turned out to be 27100 ng·h/mL.

These data come from ChEMBL document CHEMBL3526035, “Role of the intestinal peptide transporter PEPT1 in oseltamivir absorption: in vitro and in vivo studies” (Drug Metab Dispos, 2012).
